HSV replic up: enhancers of HSV replication in host cells, fold increase, host cell viability. maximum fold increase. HSV replication augmentation in cells. AID 1956, 2009. 0.005% of 220,000 active; in the data active = maximum fold increase above about 1.5; inconclusive = no clear call, values can overlap the other calls; tested in PC3 cells
STAT3 act: IL-6 driven STAT3 reporter potentiators, primary screen, U3A cells, luciferase, luminescence, MLSCN library; IL-6 STAT3-luciferase reporter; 100% = signal with IL-6 EC80 alone; 0.91% of 190,000 active; activation (% of control), % at 5.6 µM;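 active = activation above the screen-wide mean of compound activation plus 3 SD, cut at about 130% in these data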;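 note: 0% = background luminescence of wells with medium and substrate only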
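Material: STAT3-luciferase reporter U3A cells; Probe or stimulus: IL-6 (33 ng/mL); Incubation: compound pre-incubation 1 h before IL-6, then 6 h stimulation at 37 °C; Technique: luminescence from STAT3-driven luciferase reporter; Evaluation: % activation versus median of IL-6-stimulated wells; Controls: IL-6-only high control.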
STAT1 blocker: STAT1 signaling inhibitors, primary screen, cell-based, HTS, luciferase reporter. AID 920, 2007. inhibition, % at 5.5 µM. 0.35% of 200,000 active. NIH 3T3 STAT1-luciferase reporter, IFN-gamma, luminescence;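 active = inhibition above a set limit, the mean inhibition across all tested compounds plus 3 SD, cut at about 34% in these data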;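 note: 0% = IFN-gamma with DMSO and 100% = IFN-gamma with 300 µM nifuroxazide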
KCC2 mod: KCC2 cotransporter modulators, thallium flux, primary screen, cell-based, HEK293 KCC2, FluoZin-2 fluorescence, MLSMR; KCC2 cells, thallium flux FluoZin-2 fluorescence; AID 1456, 2008; B-score of Tl+ flux slope (higher = more flux/activation; lower = inhibition) at 10 µM; Solute carrier family 12 member 5 (Homo sapiens), Q9H2X9; 2.2% of 190,000 active;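 active = thallium flux slope and its plate-corrected score both differing from the plate sample mean at a set confidence after two filtering rounds, in either direction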;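 note: slope of fluorescence scaled to starting intensity during 10 to 20 s after thallium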
Target sequence (Q9H2X9 whole entry, looked up): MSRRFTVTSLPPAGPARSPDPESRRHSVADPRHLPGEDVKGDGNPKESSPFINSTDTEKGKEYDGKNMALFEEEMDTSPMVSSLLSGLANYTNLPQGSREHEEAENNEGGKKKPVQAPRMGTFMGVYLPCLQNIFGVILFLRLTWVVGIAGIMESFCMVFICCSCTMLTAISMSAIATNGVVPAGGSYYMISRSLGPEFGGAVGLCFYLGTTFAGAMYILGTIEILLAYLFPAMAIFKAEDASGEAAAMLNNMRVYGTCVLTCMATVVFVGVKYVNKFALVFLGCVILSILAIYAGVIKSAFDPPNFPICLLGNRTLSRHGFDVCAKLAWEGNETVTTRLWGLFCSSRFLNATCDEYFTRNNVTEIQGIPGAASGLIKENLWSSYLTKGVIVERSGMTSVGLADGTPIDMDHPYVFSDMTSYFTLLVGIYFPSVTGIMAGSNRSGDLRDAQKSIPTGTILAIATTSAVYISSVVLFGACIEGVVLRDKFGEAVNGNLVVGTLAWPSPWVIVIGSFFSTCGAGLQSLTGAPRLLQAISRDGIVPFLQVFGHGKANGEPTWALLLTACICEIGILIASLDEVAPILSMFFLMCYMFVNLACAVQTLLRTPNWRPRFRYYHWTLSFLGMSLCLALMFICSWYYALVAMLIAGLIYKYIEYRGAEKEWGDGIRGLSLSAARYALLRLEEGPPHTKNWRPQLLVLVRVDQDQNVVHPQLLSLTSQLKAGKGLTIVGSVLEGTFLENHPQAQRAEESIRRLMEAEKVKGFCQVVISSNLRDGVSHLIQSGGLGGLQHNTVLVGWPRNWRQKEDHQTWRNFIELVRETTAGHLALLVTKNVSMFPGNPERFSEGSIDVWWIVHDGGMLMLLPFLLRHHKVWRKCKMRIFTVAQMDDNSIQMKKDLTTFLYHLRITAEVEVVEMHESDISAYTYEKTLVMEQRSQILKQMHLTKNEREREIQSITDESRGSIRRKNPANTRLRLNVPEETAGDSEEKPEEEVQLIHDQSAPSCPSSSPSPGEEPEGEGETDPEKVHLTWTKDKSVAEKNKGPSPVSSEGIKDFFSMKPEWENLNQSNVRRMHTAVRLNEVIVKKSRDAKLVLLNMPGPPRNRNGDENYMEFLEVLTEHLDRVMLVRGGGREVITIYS
STAT1 activator: STAT1 signaling activators, primary screen, cell-based, HTS, luciferase reporter; NIH 3T3 STAT1-luciferase reporter, IFN-gamma, luminescence; 100% = IFN-gamma alone, no compound; activation (% of control), % at 5.5 µM; 2.6% of 200,000 active; AID 932, 2007;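 active = activation above the screen-wide mean activation plus 3 SD, cut at about 130% in these data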;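 note: raw ratio to IFN-gamma control signal so 100% means no change and 0% no light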
STAT3 inh: IL-6 driven STAT3 reporter inhibitors, primary screen, U3A cells, luciferase, luminescence, MLSCN library | IL-6 STAT3-luciferase reporter; host cell line lacks STAT1 | inhibition, % at 5.5 µM | 0.89% of 190,000 active | AID 862, 2007;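 active = inhibition above the mean inhibition across all screened compounds plus 3 SD, cut at about 44% in these data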;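 note: 0% = DMSO only wells and 100% = 100 µM nifuroxazide control wells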
KCC2 sec1: KCC2 modulators in sodium-free buffer, confirmation, cell-based, HEK293 KCC2, thallium flux, secondary assay. normalised thallium flux (F/F0 slope) at 10 µM. FluoZin2 fluorescence; active compounds read high. 15% of 3,700 active. AID 1713, 2009. shares compounds with KCC2 mod;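 active = thallium flux slope above the same plate's solvent-only control mean plus 3 SD; inconclusive = the two replicate wells disagree; inactive = no significant difference from solvent-only control wells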
KCC2 bumet counter: thallium flux persisting under bumetanide in KCC2 cells, confirmation, counter-screen for KCC2 modulator project, cell-based, HEK293 KCC2, FluoZin2, secondary assay 3; shares compounds with KCC2 mod; HEK293-KCC2 + bumetanide/ouabain; active compounds read high; normalized thallium flux at 10 µM; 49% of 3,700 active; AID 1714, 2009;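 active = thallium entry rate above the same plate's blocked-transporter control wells by more than 3 SD; inconclusive = the two repeat wells disagree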;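 note: raw slope of fluorescence over initial fluorescence between 10 and 20 s after thallium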
KCC2 secondary2: KCC2 modulators without ouabain present, confirmation, cell-based, HEK293 KCC2, thallium flux, FluoZin2, secondary assay 2; 23% of 3,700 active; AID 1715, 2009; shares compounds with KCC2 mod; thallium flux FluoZin2 fluorescence; actives lie on both sides; F/F0 rise rate, 10–20 s post-thallium; normalized thallium flux at 10 µM;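 active = thallium flux slope more than 3 SD above or below the plate's solvent-only control mean, mostly below; inconclusive = the two repeat wells disagreed; inactive = no significant shift from solvent-only controls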;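 note: raw slope with 0.1% DMSO as baseline and bumetanide as block control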
HEK293 Tl flux: thallium flux modulation in parental HEK cells, confirmation, counter-screen for KCC2 modulator project, cell-based, counterscreen 1; shares compounds with KCC2 mod; HEK293 parental cells, thallium flux FluoZin2, ouabain; baseline-ratio fluorescence slope, 10–20 s after thallium; thallium flux rate (normalised fluorescence) at 10 µM; 46% of 3,700 active; AID 1716, 2009;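 active = thallium flux rate significantly above the same plate's solvent-only control wells, beyond their mean plus 3 SD; inconclusive = the two replicate wells gave conflicting results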
KCC2 retest ouab: KCC2 inhibitors and activators, ouabain retest, confirmation, HEK-KCC2 cells. HEK293-KCC2, thallium flux FluoZin2 fluorescence; bidirectional: low = inhibitor, high = activator. shares compounds with KCC2 mod. 48% of 3,700 active. raw Tl+ flux slope (below DMSO = inhibition, above = activation) at 10 µM;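 active = thallium flux slope beyond 3 SD from same-plate DMSO control mean in most replicates, usually higher, sometimes lower; inconclusive = repeat tests gave conflicting results; inactive = no significant difference from controls in most replicates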;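 note: slope of initial-normalized fluorescence between seconds 10 and 20 after thallium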
HEK293 Tl flux2: native HEK Tl+ uptake effects, second counter-screen – HEK cells, counterscreen 2, counter-screen for KCC2 modulator project, confirmation; shares compounds with KCC2 mod; HEK293 parental, thallium flux FluoZin-2 fluorescence slope; thallium flux slope at 10 µM; 33% of 3,700 active; AID 1718, 2009;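 active = thallium flux slope above the same plate's solvent-control mean plus 3 SD in both duplicate wells; inconclusive = duplicate wells that disagreed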;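 note: run without ouabain in cells lacking the KCC2 cotransporter; slope of fluorescence scaled to its starting value between 10 and 20 s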
Starred values were filed as active, the others as inactive; i = inactive; u = inconclusive; x = not tested or not shown. Compounds with a hit are over-represented: about 5.5% of the library has one in this group of screens.

SMILES	HSV replic up	STAT3 act	STAT1 blocker	KCC2 mod	STAT1 activator	STAT3 inh	KCC2 sec1	KCC2 bumet counter	KCC2 secondary2	HEK293 Tl flux	KCC2 retest ouab	HEK293 Tl flux2
COc1ccc(/C=C/C(=O)Nc2ccc(OC)cc2[N+](=O)[O-])cc1	i	89.7	2.9	0.946	97.3	11.3	x	x	x	x	x	x
O=C(N/N=C/c1ccc(-c2cccc(C(F)(F)F)c2)o1)c1cccc(F)c1	i	79.9	-6.7	12*	106.0	33.2	0.00857	0.016*	0.0331	0.0118*	u	0.0105
CN(C(=S)NC(=O)/C=C/c1ccc(F)cc1)C1CCCCC1	i	92.3	11.1	12.1*	89.9	12.3	0.0117	0.072*	0.0335	0.0192*	u	0.0136*
C(=N\Nc1nc(-c2ccccc2)cs1)/c1ccco1	i	95.1	-51.4	-4.34*	146.9*	4.4	0.00904	0.00526	u	0.00858	0.0153*	0.012
Oc1ccc(COCc2ccccc2)c2cccnc12	i	105.6	-0.2	3.34*	100.2	-3.5	0.00823	0.0276*	0.0343	0.0132*	u	0.0111
CCOC(=O)c1sc(-c2ccc(Cl)cc2Cl)nc1O	i	x	x	9.2*	x	x	0.00704	0.0199*	0.0284	0.017*	0.0262*	0.0134*
C/C(=N\S(=O)(=O)c1ccc(C)cc1)NC(=S)Nc1ccccc1	i	103.5	-4.1	2.11	101.0	0.7	x	x	x	x	x	x
c1ccc(-c2nnc(-c3ccncc3)o2)cc1	i	98.4	-27.7	x	117.3	3.0	x	x	x	x	x	x
CCN(CC)c1ccc(C(=O)OCC(=O)N(C)Cc2ccccc2)cc1	i	101.5	-2.4	-4.12*	101.9	2.2	0.00574	0.00569	0.029	0.00573	0.0145*	0.00996
Cn1cnnc1Sc1ccc(/C=C(\CCC(=O)O)c2nc3ccccc3s2)cc1[N+](=O)[O-]	i	105.4	3.6	-6.78*	96.8	2.4	0.00574	0.00475	0.0246*	0.00593*	0.0137*	0.00966
Cc1nc(CNS(=O)(=O)c2cccc(F)c2)cs1	i	98.8	8.0	0.608	95.8	2.8	x	x	x	x	x	x

Screening results: PubChem, several laboratories
